Square brackets hold non-standard residues; d marks the D form. Side chains are listed from the residue outwards. Peptide text beside a SMILES is read from it. * marks the point of attachment. dPhe(4-NHCONH2) = NC(=O)Nc1ccc(C[C@@H](N)C(=O)O)cc1; dPhe(4-NH2) = Nc1ccc(C[C@@H](N)C(=O)O)cc1; dPhe(4-Cl) = N[C@H](Cc1ccc(Cl)cc1)C(=O)O; Phe(4-NH2) = Nc1ccc(C[C@H](N)C(=O)O)cc1; d2Nal = N[C@H](Cc1ccc2ccccc2c1)C(=O)O; Lys(iPr) = CC(C)NCCCC[C@H](N)C(=O)O; d3Pal = N[C@H](Cc1cccnc1)C(=O)O; Methoxycarbamoyl = CONC(=O)*; PEG3 = NCCOCCOCCOCCC(=O)O; Butyryl = CCCC(=O)*

The source of these data is ChEMBL document CHEMBL1148636, “Novel analogues of degarelix incorporating hydroxy-, methoxy-, and pegylated-urea moieties at positions 3, 5, 6 and the N-terminus. Part III” (J Med Chem, 2006).

The target of the assay is T1, Gonadotropin-releasing hormone receptor (Homo sapiens, UniProt P30968).
T1 sequence (P30968 whole entry): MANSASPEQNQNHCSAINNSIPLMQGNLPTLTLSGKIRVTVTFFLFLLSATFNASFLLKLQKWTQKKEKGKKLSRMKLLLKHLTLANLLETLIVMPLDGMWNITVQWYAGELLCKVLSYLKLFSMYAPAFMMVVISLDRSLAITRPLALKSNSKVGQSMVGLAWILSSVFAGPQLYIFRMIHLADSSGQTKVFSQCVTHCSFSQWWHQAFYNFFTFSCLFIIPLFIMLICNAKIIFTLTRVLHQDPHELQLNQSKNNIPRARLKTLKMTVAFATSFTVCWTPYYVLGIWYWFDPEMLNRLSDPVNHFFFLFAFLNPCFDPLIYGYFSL
Put plainly: Antagonist activity at human GnRH receptor expressed in HEK293 cells as inhibition of GnRH-induced LH secretion by reporter gene assay. The class given is functional, cell-based. A digest of the protocol: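 HEK293 cells stably expressing cloned human GnRH receptor plus luciferase reporter under LH alpha subunit promoter; plated 5 × 10^4 cells/well, overnight 37 °C. Compounds in 1% DMSO, 11 half-log concentrations in duplicate, 10 min preincubation, then GnRH 1 nM final, ≥5 h at 37 °C; luminescence read. Percent of control fitted to IC50; geometric mean of ≥2 independent experiments.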
One may read the IC50 as the concentration needed to halve the response being measured. Lower therefore signals inhibition by little substance. Regarding `CCCC(=O)N[C@H](Cc1ccc2ccccc2c1)C(=O)N[C@H](Cc1ccc(Cl)cc1)C(=O)N[C@H](Cc1cccnc1)C(=O)N[C@@H](CO)C(=O)N[C@@H](Cc1ccc(NC(=O)NOC)cc1)C(=O)N[C@H](Cc1ccc(NC(N)=O)cc1)C(=O)N[C@@H](CC(C)C)C(=O)N[C@@H](CCCCNC(C)C)C(=O)N1CCC[C@H]1C(=O)N[C@H](C)C(N)=O`, the IC50 amounted to 1.46 nM.
The result for `CONC(=O)NCCOCCOCCOCCC(=O)Nc1ccc(C[C@H](NC(=O)[C@H](CO)NC(=O)[C@@H](Cc2cccnc2)NC(=O)[C@@H](Cc2ccc(Cl)cc2)NC(=O)[C@@H](Cc2ccc3ccccc3c2)NC(C)=O)C(=O)N[C@H](Cc2ccc(NC(N)=O)cc2)C(=O)N[C@@H](CC(C)C)C(=O)N[C@@H](CCCCNC(C)C)C(=O)N2CCC[C@H]2C(=O)N[C@H](C)C(N)=O)cc1` (Ac-[d2Nal][dPhe(4-Cl)][d3Pal]S[Phe(4-NH2)]([PEG3-Methoxycarbamoyl])[dPhe(4-NHCONH2)]L[Lys(iPr)]P[dA]-NH2) reads 1.06 nM; that for `CONC(=O)NCC[C@@H](NC(=O)[C@@H](Cc1ccc(Cl)cc1)NC(=O)[C@@H](Cc1ccc2ccccc2c1)NC(C)=O)C(=O)N[C@@H](CO)C(=O)N[C@@H](Cc1ccc(NC(=O)[C@@H]2CC(=O)NC(=O)N2)cc1)C(=O)N[C@H](Cc1ccc(NC(N)=O)cc1)C(=O)N[C@@H](CC(C)C)C(=O)N[C@@H](CCCCNC(C)C)C(=O)N1CCC[C@H]1C(=O)N[C@H](C)C(N)=O`, 1.69 nM; that for `CONC(=O)Nc1ccc(C[C@H](NC(=O)[C@H](CO)NC(=O)[C@@H](CCC(N)=O)NC(=O)[C@@H](Cc2ccc(Cl)cc2)NC(=O)[C@@H](Cc2ccc3ccccc3c2)NC(C)=O)C(=O)N[C@H](Cc2ccc(NC(=O)NOC)cc2)C(=O)N[C@@H](CC(C)C)C(=O)N[C@@H](CCCCNC(C)C)C(=O)N2CCC[C@H]2C(=O)N[C@H](C)C(N)=O)cc1`, 2.98 nM.
On to `CCOCCOCCNC(=O)Nc1ccc(C[C@H](NC(=O)[C@H](CO)NC(=O)[C@@H](Cc2cccnc2)NC(=O)[C@@H](Cc2ccc(Cl)cc2)NC(=O)[C@@H](Cc2ccc3ccccc3c2)NC(=O)NCCOCCOCC)C(=O)N[C@H](Cc2ccc(NC(=O)NCCOCCOCC)cc2)C(=O)N[C@@H](CC(C)C)C(=O)N[C@@H](CCCCNC(C)C)C(=O)N2CCC[C@H]2C(=O)N[C@H](C)C(N)=O)cc1`, for which the 50% inhibitory concentration (IC50) came out at 2.55 nM.
Take `CONC(=O)Nc1ccc(C[C@H](NC(=O)[C@H](CO)NC(=O)[C@@H](Cc2cccnc2)NC(=O)[C@@H](Cc2ccc(Cl)cc2)NC(=O)[C@@H](Cc2ccc3ccccc3c2)NC(C)=O)C(=O)N[C@H](Cc2ccc(NC(=O)NOC)cc2)C(=O)N[C@@H](CC(C)C)C(=O)N[C@@H](CCCNC(=O)CNC(C)C)C(=O)N2CCC[C@H]2C(=O)N[C@H](C)C(N)=O)cc1`: the IC50 was 1.53 nM.
In turn, `CONC(=O)NCCOCCOCCOCCOCCOCCOCCC(=O)Nc1ccc(C[C@@H](NC(=O)[C@H](Cc2ccc(NC(=O)NOC)cc2)NC(=O)[C@H](CO)NC(=O)[C@@H](Cc2cccnc2)NC(=O)[C@@H](Cc2ccc(Cl)cc2)NC(=O)[C@@H](Cc2ccc3ccccc3c2)NC(C)=O)C(=O)N[C@@H](CC(C)C)C(=O)N[C@@H](CCCCNC(C)C)C(=O)N2CCC[C@H]2C(=O)N[C@H](C)C(N)=O)cc1` displayed an IC50 of 1.67 nM.
For the molecule `CCCCCCCC(=O)N[C@H](Cc1ccc2ccccc2c1)C(=O)N[C@H](Cc1ccc(Cl)cc1)C(=O)N[C@H](Cc1cccnc1)C(=O)N[C@@H](CO)C(=O)N[C@@H](Cc1ccc(NC(=O)NOC)cc1)C(=O)N[C@H](Cc1ccc(NC(=O)NOC)cc1)C(=O)N[C@@H](CC(C)C)C(=O)N[C@@H](CCCCNC(C)C)C(=O)N1CCC[C@H]1C(=O)N[C@H](C)C(N)=O`, the IC50 was 4.99 nM.
On to `CONC(=O)NC[C@@H](NC(=O)[C@@H](Cc1ccc(Cl)cc1)NC(=O)[C@@H](Cc1ccc2ccccc2c1)NC(C)=O)C(=O)N[C@@H](CO)C(=O)N[C@@H](Cc1ccc(NC(=O)[C@@H]2CC(=O)NC(=O)N2)cc1)C(=O)N[C@H](Cc1ccc(NC(N)=O)cc1)C(=O)N[C@@H](CC(C)C)C(=O)N[C@@H](CCCCNC(C)C)C(=O)N1CCC[C@H]1C(=O)N[C@H](C)C(N)=O`, for which the IC50 came to 3.16 nM.
The molecule `CONC(=O)NCC[C@@H](NC(=O)[C@@H](Cc1ccc(Cl)cc1)NC(=O)[C@@H](Cc1ccc2ccccc2c1)NC(C)=O)C(=O)N[C@@H](CO)C(=O)N[C@@H](Cc1ccc(NC(=O)NOC)cc1)C(=O)N[C@H](Cc1ccc(NC(=O)NOC)cc1)C(=O)N[C@@H](CC(C)C)C(=O)N[C@@H](CCCCNC(C)C)C(=O)N1CCC[C@H]1C(=O)N[C@H](C)C(N)=O` showed an IC50 of 1.49 nM.
In turn, `CCCCCCCC(=O)N[C@H](Cc1ccc2ccccc2c1)C(=O)N[C@H](Cc1ccc(Cl)cc1)C(=O)N[C@H](Cc1cccnc1)C(=O)N[C@@H](CO)C(=O)N[C@@H](Cc1ccc(NC(=O)[C@@H]2CC(=O)NC(=O)N2)cc1)C(=O)N[C@H](Cc1ccc(NC(=O)NOC)cc1)C(=O)N[C@@H](CC(C)C)C(=O)N[C@@H](CCCCNC(C)C)C(=O)N1CCC[C@H]1C(=O)N[C@H](C)C(N)=O` came in with an IC50 of 9.47 nM.
As for `CC(=O)N[C@H](Cc1ccc2ccccc2c1)C(=O)N[C@H](Cc1ccc(Cl)cc1)C(=O)N[C@H](Cc1cccnc1)C(=O)N[C@@H](CO)C(=O)N[C@@H](Cc1ccc(NC(=O)[C@@H]2CC(=O)NC(=O)N2)cc1)C(=O)N[C@H](Cc1ccc(NC(=O)NO)cc1)C(=O)N[C@@H](CC(C)C)C(=O)N[C@@H](CCCCNC(C)C)C(=O)N1CCC[C@H]1C(=O)N[C@H](C)C(N)=O`, the IC50 worked out at 0.8 nM. This IC50 is about 12-fold lower than that of the molecule before.
Molecule `CC(=O)N[C@H](Cc1ccc2ccccc2c1)C(=O)N[C@H](Cc1ccc(Cl)cc1)C(=O)N[C@H](CCNC(=O)NO)C(=O)N[C@@H](CO)C(=O)N[C@@H](Cc1ccc(NC(=O)[C@@H]2CC(=O)NC(=O)N2)cc1)C(=O)N[C@H](Cc1ccc(NC(N)=O)cc1)C(=O)N[C@@H](CC(C)C)C(=O)N[C@@H](CCCCNC(C)C)C(=O)N1CCC[C@H]1C(=O)N[C@H](C)C(N)=O` returned an IC50 of 2.68 nM.
The result for `CCOCCOCCNC(=O)Nc1ccc(C[C@@H](NC(=O)[C@H](Cc2ccc(NC(=O)[C@@H]3CC(=O)NC(=O)N3)cc2)NC(=O)[C@H](CO)NC(=O)[C@@H](Cc2cccnc2)NC(=O)[C@@H](Cc2ccc(Cl)cc2)NC(=O)[C@@H](Cc2ccc3ccccc3c2)NC(=O)NCCOCCOCC)C(=O)N[C@@H](CC(C)C)C(=O)N[C@@H](CCCCNC(C)C)C(=O)N2CCC[C@H]2C(=O)N[C@H](C)C(N)=O)cc1` reads 4.55 nM; that for `CCCCCCCC(=O)N[C@H](Cc1ccc2ccccc2c1)C(=O)N[C@H](Cc1ccc(Cl)cc1)C(=O)N[C@H](Cc1cccnc1)C(=O)N[C@@H](CO)C(=O)N[C@@H](Cc1ccc(NC(=O)NOC)cc1)C(=O)N[C@H](Cc1ccc(NC(N)=O)cc1)C(=O)N[C@@H](CC(C)C)C(=O)N[C@@H](CCCCNC(C)C)C(=O)N1CCC[C@H]1C(=O)N[C@H](C)C(N)=O`, 4.17 nM.
The result for `CCCC(=O)N[C@H](Cc1ccc2ccccc2c1)C(=O)N[C@H](Cc1ccc(Cl)cc1)C(=O)N[C@H](Cc1cccnc1)C(=O)N[C@@H](CO)C(=O)N[C@@H](Cc1ccc(NC(=O)NOC)cc1)C(=O)N[C@H](Cc1ccc(NC(=O)NOC)cc1)C(=O)N[C@@H](CC(C)C)C(=O)N[C@@H](CCCCNC(C)C)C(=O)N1CCC[C@H]1C(=O)N[C@H](C)C(N)=O` (Butyryl-[d2Nal][dPhe(4-Cl)][d3Pal]S[Phe(4-NH2)](Methoxycarbamoyl)[dPhe(4-NH2)](Methoxycarbamoyl)L[Lys(iPr)]P[dA]-NH2) reads 1.37 nM.
